Measurements taken from article PMC8035306 (Journal of medicinal chemistry, 2021).

Experiments:
PRMT6 [1] = target: T1, PRMT6 (Homo sapiens, UniProt Q96LA8); test: PRMT6 radiometric biochemical assay, 2 h preincubation
PRMT6 [2] = target: T1, PRMT6; test: Methyltransferase selectivity panel: PRMT6; assay type: biochemical; details: at 1 and 10 μM
Outline: (§1)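 Panel of 33 methyltransferases (8 PRMTs, 21 PKMTs, 3 DNMTs, 1 RNA methyltransferase) run by an earlier published protocol. Test compound at 1 μM and 10 μM; n = 3.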

[3] = tested on: other 32 methyltransferases (PRMTs, PKMTs, DNMTs, RNA methyltransferase); test: Methyltransferase selectivity panel: other 32 methyltransferases; assay type: biochemical; details: at 1 and 10 μM
Outline: as §1

PRMT6 [4] = target: T1, PRMT6; test: Mass spectrometry analysis for assessing covalent binding; details: PRMT6 incubated with compound for 2 h
Outline: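 Purified PRMT6 incubated with a 20-fold molar excess of test compound at room temperature, then acidified with 0.1% trifluoroacetic acid (aq.). Sample separated by HPLC on a 5–95% acetonitrile/water gradient and analysed by electrospray-ionisation time-of-flight mass spectrometry for mass shifts indicating covalent adducts.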

HEK293T cells = test: Toxicity to HEK293T cells seen in the cellular PRMT6 assay; assay type: cell-based; details: 20 h
HEK293T = test: Cell viability assay; assay type: cell-based; details: up to 10 μM, 3 days treatment
Outline: (§2)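 Cells seeded at 1 × 10^4 per well and left 24 h, then exposed for 3 days to serially diluted test compound starting at 10 μM. CCK-8 (WST-8) reagent added, followed by 4 h at 37 °C; absorbance read at 450 nm. Results given as average ± SD of three replicate experiments.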

PNT2 = test: Cell viability assay; assay type: cell-based; details: PNT2, up to 10 μM, 3 days treatment
Outline: as §2

MCF-7 = test: Cell viability assay; assay type: cell-based; details: MCF-7, up to 10 μM, 3 days treatment
Outline: as §2

[5] = target: Flag-tagged PRMT6 in HEK293T cells (Homo sapiens, UniProt Q96LA8); test: Cellular PRMT6 assay; assay type: cell-based; details: 20 h, up to 10 μM
Sequence of Flag-tagged PRMT6 in HEK293T cells (Q96LA8 whole entry): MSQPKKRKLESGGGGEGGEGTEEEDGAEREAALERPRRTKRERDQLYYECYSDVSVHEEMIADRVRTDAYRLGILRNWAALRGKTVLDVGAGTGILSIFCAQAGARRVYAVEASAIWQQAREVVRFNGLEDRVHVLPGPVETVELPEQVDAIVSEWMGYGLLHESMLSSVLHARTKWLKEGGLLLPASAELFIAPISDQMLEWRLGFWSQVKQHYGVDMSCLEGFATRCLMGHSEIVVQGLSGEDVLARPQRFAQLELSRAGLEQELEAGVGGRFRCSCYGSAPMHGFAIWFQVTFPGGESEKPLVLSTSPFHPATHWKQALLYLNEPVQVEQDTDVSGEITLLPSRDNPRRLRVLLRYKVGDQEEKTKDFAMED

T1 sequence (Q96LA8 whole entry): as above

| Compound | decrease in the IC50 value after compound preincubation with PRMT6 (PRMT6 [1]; 2 h preincubation versus no incubation) | pattern of inhibition with respect to SAM cofactor and peptide substrate (PRMT6 [1]; 2 h preincubation, IC50 at various SAM or peptide concentrations) | inhibition of PRMT6 in methyltransferase panel (PRMT6 [2]) | inhibition of other 32 methyltransferases [3] | covalent modification of PRMT6 (PRMT6 [4]) | toxicity to HEK293T cells (HEK293T cells; up to 10 μM) | toxicity (cell viability) (HEK293T) | toxicity (cell viability) (PNT2) | toxicity (cell viability) (MCF-7) | activity against PRMT6 (in words) (PRMT6 [1]) | reduction of cellular levels of H3R2me2a [5] | reduction of cellular levels of H4R3me2a [5] | toxicity to HEK293T cells (HEK293T cells; at 30 μM) |
| --- | --- | --- | --- | --- | --- | --- | --- | --- | --- | --- | --- | --- | --- |
| Cc1cc(C)cc([C@@H]2c3cc(C)ccc3NC(=O)CN2C(=O)c2ccc(Br)s2)c1 [(R)-2, 4-(5-bromothiophene-2-carbonyl)-5-(3,5-dimethylphenyl)-7-methyl-1,3,4,5-tetrahydro-2H-benzo[e][1,4]diazepin-2-one] | more than 100 fold | noncompetitive | potently inhibited | did not significantly inhibit | No covalent modification | did not show significant toxicity | Neither (R)-2 nor (S)-2 showed any significant toxicity | Neither (R)-2 nor (S)-2 showed any significant toxicity | Neither (R)-2 nor (S)-2 showed any significant toxicity |  |  |  |  |
| Cc1cc(C)cc([C@H]2c3cc(C)ccc3NC(=O)CN2C(=O)c2ccc(Br)s2)c1 [(S)-2, 4-(5-bromothiophene-2-carbonyl)-5-(3,5-dimethylphenyl)-7-methyl-1,3,4,5-tetrahydro-2H-benzo[e][1,4]diazepin-2-one] |  |  | did not significantly inhibit | did not significantly inhibit |  |  | Neither (R)-2 nor (S)-2 showed any significant toxicity | Neither (R)-2 nor (S)-2 showed any significant toxicity | Neither (R)-2 nor (S)-2 showed any significant toxicity | inactive | did not significantly reduce | did not significantly reduce | significant toxicity |
